In ChEMBL document CHEMBL2021903, “3-Deoxy-3,4-dehydro analogs of XM462. Preparation and activity on sphingolipid metabolism and cell fate” (Bioorg Med Chem, 2012) one finds inhibition and Activity data, which are given here for three molecules.

Active and inactive are the calls of the source. The rule behind the calls is not given here.

Assay [1] concerns the target T1, Acid ceramidase (Homo sapiens) (UniProt Q13510).
T1 sequence (whole entry): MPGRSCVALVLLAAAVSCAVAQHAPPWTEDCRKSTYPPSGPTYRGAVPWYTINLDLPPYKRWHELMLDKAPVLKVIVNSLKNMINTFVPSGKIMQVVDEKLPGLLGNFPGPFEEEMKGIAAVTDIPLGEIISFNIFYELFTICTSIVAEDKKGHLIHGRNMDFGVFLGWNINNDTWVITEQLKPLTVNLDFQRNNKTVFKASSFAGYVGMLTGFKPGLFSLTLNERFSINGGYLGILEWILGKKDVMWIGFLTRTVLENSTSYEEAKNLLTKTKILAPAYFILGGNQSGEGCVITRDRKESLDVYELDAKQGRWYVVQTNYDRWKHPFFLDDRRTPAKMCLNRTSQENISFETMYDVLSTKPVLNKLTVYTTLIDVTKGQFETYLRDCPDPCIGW
The assay can be described thus: Inhibition of aCDase using RBM14C16 as substrate at 16 uM after 1 hr by HPLC-FD analysis.

The target of assay [2] is T1, Acid ceramidase (Homo sapiens). In words: Inhibition of aCDase in Moh.pAS AcCer10X cells using RBM14C16 as substrate at 16 uM after 1 hr by HPLC-FD analysis. It counts as cell-based.
The test system of assay [3] is HCT-116. The assay can be described thus: Induction of apoptosis in human HCT116 cells at 30 uM after 14 hrs by Annexin V-propidium iodide staining based flow cytometry. It counts as functional, cell-based. An outline of the steps:
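HCT116 (clone 40–16) in low-glucose DMEM with 10% FBS and 1% penicillin–streptomycin, seeded 2.5×10⁵ cells/mL. After 24 h, medium replaced with compound-containing medium; ethanol vehicle to controls. After incubation, cells PBS-washed, trypsinized, stained with Annexin V and propidium iodide, analysed by flow cytometry. Mean ± SD, 3 experiments in triplicate.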

In the case of `CCCCCCCCCCCCC/C=C/[C@@H](O)[C@H](CO)NC(=O)C(C)(C)C`, the inhibition in assay [1] and in assay [2] was 50% in each case.
In the case of `CCCCCCCCCCCCCCC[C@@H](O)[C@H](CO)NC(=O)C(C)(C)C`, the inhibition in assay [1] and in assay [2] was 50% in each case.
In the case of `CCCCCCCCCCCCC/C=C/[C@@H](O)[C@H](CO)NC(=O)CCCCCCC`, the outcome in assay [3] was Active.
